Measurements reported in ChEMBL document CHEMBL1154676, “Synthetic mRNA splicing modulator compounds with in vivo antitumor activity” (J Med Chem, 2009).

Assays:
SF-539 = assay: Growth inhibition of human SF539 cells by sulforhodamine B assay; assay type: functional
KM12 = assay: Growth inhibition of human KM12 cells by sulforhodamine B assay; assay type: functional
HT-29 = assay: Growth inhibition of human HT-29 cells by sulforhodamine B assay; assay type: functional
HCT-15 = assay: Growth inhibition of human HCT15 cells by sulforhodamine B assay; assay type: functional
SR = assay: Growth inhibition of human SR cells by sulforhodamine B assay; assay type: functional
[1] = Cytotoxicity against human BT-3 cells after 72 hrs by XTT assay; assay type: functional, cell-based; conditions: BT-3, 72 h
Outline: (§1)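 Cells grown at 37 °C, 5% CO2; HFF in DMEM with 10% FBS, PrEC in prostate epithelial growth medium. Adherent lines seeded overnight, suspension lines same day; compounds diluted from DMSO stocks into media at various final concentrations, 72 h exposure. XTT reagent added 4 h, absorbance 490 nm (reference 690 nm). Growth as % of vehicle; IC50 from sigmoidal dose-response fit; mean ± SEM, three independent experiments.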

[2] = Cytotoxicity against human Rh30 cells after 72 hrs by XTT assay; assay type: functional, cell-based; conditions: SJRH30, 72 h; outline: as §1
[3] = Cytotoxicity against human NB-EBc1 cells after 72 hrs by XTT assay; assay type: functional, cell-based; conditions: NB-EBc1, 72 h; outline: as §1
MV4-11 = assay: Cytotoxicity against human MV4-11 cells after 72 hrs by XTT assay; assay type: functional, cell-based; conditions: MV4-11, 72 h; outline: as §1
PANC-1 = assay: Cytotoxicity against human PANC1 cells after 72 hrs by XTT assay; assay type: functional, cell-based; conditions: PANC-1, 72 h; outline: as §1
SK-MEL-28 = assay: Cytotoxicity against human SK-MEL-28 cells after 72 hrs by XTT assay; assay type: functional, cell-based; conditions: SK-MEL-28, 72 h; outline: as §1
WiDr = assay: Cytotoxicity against human WiDr cells after 72 hrs by XTT assay; assay type: functional, cell-based; outline: as §1
[4] = Cytotoxicity against human JeKo1 cells after 72 hrs by XTT assay; assay type: functional, cell-based; conditions: JeKo-1, 72 h; outline: as §1
Mus musculus [5] = assay: Toxicity in NOD/SCID mouse assessed as anemia at 5 to 50 mg/kg, iv and po for 5 days; assay type: organism-based; parameters: dose 5-50 mg/kg, route oral; conditions: in vivo, 120 h
Mus musculus [6] = assay: Toxicity in NOD/SCID mouse assessed as total necropsies at 5 to 50 mg/kg, […] for 5 days; assay type: organism-based; parameters: dose 5-50 mg/kg; conditions: in vivo, po, 120 h
Mus musculus [7] = assay: Toxicity in NOD/SCID mouse assessed as glucose at 5 to 50 mg/kg, […] for 5 days; assay type: organism-based; parameters: dose 5-50 mg/kg; conditions: in vivo, po, 120 h
Mus musculus [8] = assay: Toxicity in NOD/SCID mouse assessed as globulin level at 5 to 50 mg/kg, […] for 5 days; assay type: organism-based; parameters: dose 5-50 mg/kg; conditions: in vivo, po, 120 h
Mus musculus [9] = assay: Toxicity in NOD/SCID mouse assessed as creatinine level at 5 to 50 mg/kg, […] for 5 days; assay type: organism-based; parameters: dose 5-50 mg/kg; conditions: in vivo, po, 120 h
Mus musculus [10] = assay: Toxicity in NOD/SCID mouse assessed as blood urea nitrogen level at 5 to 50 mg/kg, iv and po for 5 days; assay type: organism-based; parameters: dose 5-50 mg/kg, route oral; conditions: in vivo, 120 h
Mus musculus [11] = assay: Toxicity in NOD/SCID mouse assessed as alanine aminotransferase level at 5 to 50 mg/kg, […] for 5 days; assay type: organism-based; parameters: dose 5-50 mg/kg, route oral; conditions: in vivo, po, 120 h
BT-549 = assay: Growth inhibition of human BT549 cells by sulforhodamine B assay; assay type: functional
[12] = Growth inhibition of human Hs 578T cells by sulforhodamine B assay; assay type: functional
CAKI-1 = assay: Growth inhibition of human Caki1 cells by sulforhodamine B assay; assay type: functional
ACHN = assay: Growth inhibition of human ACHN cells by sulforhodamine B assay; assay type: functional
SK-OV-3 = assay: Growth inhibition of human SKOV3 cells by sulforhodamine B assay; assay type: functional
OVCAR-3 = assay: Growth inhibition of human OVCAR-3 cells by sulforhodamine B assay; assay type: functional
LOX IMVI = assay: Growth inhibition of human LOXIMVI cells by sulforhodamine B assay; assay type: functional
[13] = read-out: Log10GI50 (converted)
[14] = read-out: Log10LC50 (converted)

Compound: CC(/C=C/[C@@H]1C[C@]2(CO2)CC(C)(C)O1)=C\C[C@H]1CC[C@@H](NC(=O)/C=C\[C@H](C)OC(=O)C(C)C)CC1
- GI50 (SF-539; [13]): 0.372 µM
- CC50 (SF-539; [14]): > 100 µM
- TGI (SF-539; read-out: Log10TGI (converted)): 18.6 µM
- GI50 (KM12; [13]): 0.309 µM
- CC50 (KM12; [14]): > 100 µM
- TGI (KM12; read-out: Log10TGI (converted)): > 100 µM
- GI50 (HT-29; [13]): 0.191 µM
- CC50 (HT-29; [14]): > 100 µM
- TGI (HT-29; read-out: Log10TGI (converted)): 10 µM
- GI50 (HCT-15; [13]): 0.794 µM
- CC50 (HCT-15; [14]): > 100 µM
- TGI (HCT-15; read-out: Log10TGI (converted)): 34.7 µM
- GI50 (SR; [13]): 0.0589 µM
- CC50 (SR; [14]): > 100 µM
- TGI (SR; read-out: Log10TGI (converted)): 0.447 µM
- IC50 [1]: 4.41 µM
- IC50 [2]: 0.69 µM
- IC50 [3]: 0.66 µM
- IC50 (MV4-11): 0.3 µM
- IC50 (PANC-1): 3.87 µM
- IC50 (SK-MEL-28): 0.55 µM
- IC50 (WiDr): 0.91 µM
- IC50 [4]: 0.12 µM
- Activity (Mus musculus [5]): Non-toxic
- Activity (Mus musculus [6]): Non-toxic
- Activity (Mus musculus [7]): Non-toxic
- Activity (Mus musculus [8]): Non-toxic
- Activity (Mus musculus [9]): Non-toxic
- Activity (Mus musculus [10]): Non-toxic
- Activity (Mus musculus [11]): Non-toxic
- GI50 (BT-549; [13]): 0.138 µM
- CC50 (BT-549; [14]): > 100 µM
- TGI (BT-549; read-out: Log10TGI (converted)): 0.776 µM
- GI50 [12, 13]: 0.309 µM
- CC50 [12, 14]: > 100 µM
- TGI ([12]; read-out: Log10TGI (converted)): 45.7 µM
- GI50 (CAKI-1; [13]): 0.302 µM
- CC50 (CAKI-1; [14]): > 100 µM
- TGI (CAKI-1; read-out: Log10TGI (converted)): 2.14 µM
- GI50 (ACHN; [13]): 0.537 µM
- CC50 (ACHN; [14]): > 100 µM
- TGI (ACHN; read-out: Log10TGI (converted)): 75.9 µM
- GI50 (SK-OV-3; [13]): 0.912 µM
- CC50 (SK-OV-3; [14]): > 100 µM
- TGI (SK-OV-3; read-out: Log10TGI (converted)): > 100 µM
- GI50 (OVCAR-3; [13]): 0.229 µM
- CC50 (OVCAR-3; [14]): > 100 µM
- TGI (OVCAR-3; read-out: Log10TGI (converted)): 3.47 µM
- GI50 (LOX IMVI; [13]): 0.0794 µM
- CC50 (LOX IMVI; [14]): 55 µM
